Converted amounts (≈) assume the structure as drawn. The source made the active and inactive calls. No cut-off for these calls is given here.
Tests used:
[1] = test system: Salmonella typhimurium; assay: Potentiation of erythromycin-induced antibacterial activity against Salmonella enterica subsp. enterica serovar Typhimurium BN10055 assessed as ratio of the erythromycin alone MIC to erythromycin MIC in presence of MIC/4 level of compound incubated for 18 hrs; format: functional
Summary of the method: (§1)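 Broth microdilution in MH broth, 10^5 CFU inoculum, two-fold antibiotic dilutions, with or without compound at MIC/4. MIC is the lowest concentration with no visible growth after 18 h at 37°C. Gain is antibiotic MIC alone divided by MIC with compound. MICs repeated in at least three independent experiments; up to 5% DMSO.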

[2] = test system: Klebsiella aerogenes; assay: Antibacterial activity against Enterobacter aerogenes Ea289 containing deltaacrB mutant assessed as inhibition of bacterial growth incubated for 18 hrs; format: organism-based
Summary of the method: (§2)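 Broth microdilution per CA-SFM in MH broth; inoculum 10⁵ CFU in 200 µL with two-fold serial dilutions; compounds dissolved in DMSO, up to 5% DMSO on bacteria. MIC = lowest concentration with no visible growth after 18 h at 37°C. Repeated at least three times independently.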

[3] = test system: Klebsiella aerogenes; assay: Potentiation of chloramphenicol-induced antibacterial activity against Enterobacter aerogenes Ea289 assessed as efficiency index by measuring sum of gain factor for each test compound reported for chloramphenicol/nalidixic acid/doxycycline/erythromycin and divided by concentration of test compound; format: functional; details: pooled result: one value given for 2 cell lines, strains, targets or settings
Summary of the method: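 Gain factors (antibiotic MIC alone / MIC with compound at MIC/4; broth dilution, 18 h, 37°C) for erythromycin, doxycycline, nalidixic acid and chloramphenicol are summed, then divided by the compound concentration used in the assay.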

[4] = Toxicity index, ratio of IC50 for toxicity in CHO cells to concentration of test compound causing at least 8 times decrease of MIC of almost 3 antibiotics (chloramphenicol/nalidixic acid/doxycycline/erythromycin ) against Enterobacter aerogenes Ea289; format: cell-based; details: hamster, pooled result: one value given for 2 cell lines, strains, targets or settings
[5] = test system: Klebsiella aerogenes; assay: Potentiation of chloramphenicol-induced antibacterial activity against Enterobacter aerogenes Ea289 assessed as ratio of the chloramphenicol alone MIC to […] in presence of MIC/4 level of compound incubated for 18 hrs; format: functional; summary of the method: as §1
[6] = test system: Salmonella typhimurium; assay: Potentiation of nalidixic acid-induced antibacterial activity against Salmonella enterica subsp. enterica serovar Typhimurium BN10055 assessed as ratio of the nalidixic acid alone MIC to […] in presence of MIC/4 level of compound incubated for 18 hrs; format: functional; summary of the method: as §1
[7] = test system: Salmonella typhimurium; assay: Potentiation of doxycycline-induced antibacterial activity against Salmonella enterica subsp. enterica serovar Typhimurium BN10055 assessed as ratio of the doxycycline alone MIC to doxycycline MIC in presence of MIC/4 level of compound incubated for 18 hrs; format: functional; summary of the method: as §1
[8] = test system: Salmonella typhimurium; assay: Potentiation of chloramphenicol-induced antibacterial activity against Salmonella enterica subsp. enterica serovar Typhimurium BN10055 assessed as ratio of the chloramphenicol alone MIC to […] in presence of MIC/4 level of compound incubated for 18 hrs; format: functional; summary of the method: as §1
[9] = test system: Klebsiella aerogenes; assay: Potentiation of erythromycin-induced antibacterial activity against Enterobacter aerogenes Ea289 assessed as ratio of the erythromycin alone MIC to erythromycin MIC in presence of MIC/4 level of compound incubated for 18 hrs
[10] = Toxicity in CHO cells assessed as reduction in cell viability incubated for 24 hrs by WST1 assay; format: cell-based; details: Chinese hamster (Cricetulus griseus)
Summary of the method: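 CHO-K1 cells in McCoy's 5A with 10% FCS, exposed in triplicate to 30–1200 μM compound for 24 h at 37°C. After PBS washes, 30 min in medium with 10% WST-1; absorbance at 450 nm. IC50 is the concentration giving 50% loss of viable cells.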

[11] = test system: Klebsiella aerogenes; assay: Potentiation of nalidixic acid-induced antibacterial activity against Enterobacter aerogenes Ea289 assessed as ratio of the nalidixic acid alone MIC to nalidixic acid MIC in presence of MIC/4 level of compound incubated for 18 hrs
[12] = test system: Klebsiella aerogenes; assay: Potentiation of doxycycline-induced antibacterial activity against Enterobacter aerogenes Ea289 assessed as ratio of the doxycycline alone MIC to doxycycline MIC in presence of MIC/4 level of compound incubated for 18 hrs; format: functional; summary of the method: as §1
[13] = Toxicity in BALB/cByJ mouse assessed as induction of toxic signs at 50 uM, ip measured after 48 hrs; format: organism-based; details: in vivo
[14] = test system: Klebsiella aerogenes; assay: Induction of cell transmembrane potential disruption in Enterobacter aerogenes Ea289 assessed as membrane potential by measuring fluorescence level at 100 uM by [DiSC3(5)] based assay (reference value: 0.2%)
[15] = test system: Klebsiella aerogenes; assay: Inhibition of AcrAB-TolC in Enterobacter aerogenes Ea289 assessed as retention of 1,2'diNA dye within bacterial membranes at 100 uM relative to control; design: scale not given: the % may be the effect or the level left
Summary of the method: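 Stationary-phase cells at OD600 0.25 in potassium phosphate buffer pH 7.0 with CCCP 5 µM, loaded overnight with 1,2'-diNA 32 µM at 37°C, washed, compound added at 100 µM. Glucose 50 mM added at 300 s to energize efflux. Fluorescence (ex 370/em 420 nm) read every 30 s at 37°C; PAβN 100 µM as reference.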

[16] = test system: Salmonella typhimurium; assay: Potentiation of doxycycline-induced antibacterial activity against Salmonella typhimurium assessed as mouse survival rate at 0.5 mg/kg, ip co-treated with 64 mg/kg for doxycycline (reference value: 0%); format: functional, Salmonella enterica subsp. enterica serovar Typhimurium
Summary of the method: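 Female BALB/cByJ mice, 5-6 weeks, anaesthetized with sevoflurane, infected ip with 200 µL of S. Typhimurium at 10² CFU/mL. Daily dosing with saline, doxycycline 64 mg/kg alone, or doxycycline 64 mg/kg plus 0.5 mg/kg compound. Mice weighed daily; sacrificed at day 1 (n=3), 3 (n=3) or 7 (n=6).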

[17] = test system: Klebsiella aerogenes; assay: Induction of outer cell membrane permeabilization in Enterobacter aerogenes Ea289 assessed as induction of H33342 dye penetration at 100 uM; format: organism-based
[18] = test system: Klebsiella aerogenes; assay: Induction of outer cell membrane permeabilization in Enterobacter aerogenes Ea289 assessed as induction of nitrocefin hydrolysis at 100 uM measured during initial 200 secs; format: organism-based
Summary of the method: (§3)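 Cells at OD600 0.25 in phosphate buffer (20 mM K2HPO4, 1 mM MgCl2, pH 7.0) with 5 μM CCCP, mixed with nitrocefin 50 μg/mL, then compound at 100 μM. Periplasmic β-lactamase hydrolysis followed by absorbance at 490 nm every 30 s at 37°C.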

[19] = test system: Klebsiella aerogenes; assay: Induction of outer cell membrane permeabilization in Enterobacter aerogenes Ea289 assessed as induction of nitrocefin hydrolysis at 100 uM incubated for 15 mins; format: organism-based; summary of the method: as §3
[20] = Toxicity in BALB/cByJ mouse assessed as effect on mouse survival at 50 uM, ip measured after 48 hrs; format: organism-based; details: in vivo
[21] = test system: Salmonella typhimurium; assay: Antibacterial activity against Salmonella enterica subsp. enterica serovar Typhimurium BN10055 assessed as inhibition of bacterial growth incubated for 18 hrs; format: organism-based; summary of the method: as §2
[22] = test system: Klebsiella aerogenes; assay: Antibacterial activity against Enterobacter aerogenes Ea289 assessed as inhibition of bacterial growth incubated for 18 hrs; format: organism-based; summary of the method: as §2
[23] = test system: Salmonella typhimurium; assay: Antibacterial activity against Salmonella enterica subsp. enterica serovar Typhimurium BN10055 containing deltaacrB mutant assessed as inhibition of bacterial growth incubated for 18 hrs; format: organism-based; summary of the method: as §2

SMILES | Ratio [1] | MIC [2] [µM] | Activity_index [3] | selectivity ratio [4] | Ratio [5] | Ratio [6] | Ratio [7] | Ratio [8] | Ratio [9] | IC50 at 24 h [10] [µM] | Ratio [11] | Ratio [12] | MIC [21] [µM] | MIC [22] [µM] | other results
CC(C)=CCC/C(C)=C\CCC(C)=CCNCCNCCNCCNCCNCCN | 2 | 7.8 (≈ 3.41 µg/mL) | 2.88 | 10.7 | 4 | 32 | 16 | 8 | 4 | 41.7 | 8 | 16 |  |  | 
CC(C)=CCCC(C)=CCNCCCN(CCCN)CCCN | 4 |  | 3.65 | 16.2 | 8 | 128 | 16 | 16 | 16 | 127 | 8 | 32 |  |  | Activity [13]: Non-Toxic; Activity [14]: 1%; Activity [15]: 68%; Survival [16]: 43%; Activity [17]: Active; Activity [18]: inactive; Activity [19]: Active; Activity [20]: Non-Toxic
CC(C)=CCCC(C)=CCNCCNCCNCCNCCNCCN |  |  | 0 | 0.06 | 8 | 16 | 4 | 8 | 1 | > 150 | 4 | 2 | > 500 | > 500 | 
CC(C)=CCCC(C)=CCNCCNCCNCCN |  |  | 0 | 0.06 | 8 | 16 |  | 4 |  | > 150 | 2 |  | > 500 | > 500 | 
CC(C)=CCC/C(C)=C\CCC(C)=CCNCCCCCCCCCCCCN | 2 | 7.8 (≈ 3.16 µg/mL) |  |  | 2 | 8 | 8 | 4 | 1 | 25.3 | 1 | 2 |  |  | MIC [23]: 3.9 µM (≈ 1.58 µg/mL)
